Most compounds without a hit are left out; they make up all but 1.8% or so of the library.
NPY-Y1 PAM-ag: human NPY-Y1 potentiation or agonism, primary screen; P25929; AID 1304; NPY-Y1 expressing cells, potentiator/agonist activation; activation, % at 3.6 µM; 220,000 tested, 0.37% active; in the data active = activation above about 33%, passing the limit was not always enough;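 also: cells stimulated with NPY at EC10 then isoproterenol at EC100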
NPY-Y1 antag: NPY-Y1 (human) receptor antagonism | HEK293-CNG Y1 cells, membrane potential fluorescence; NPY at EC95, then isoproterenol | inhibition, % at 3.6 µM | 200,000 tested, 1% active;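 active = inhibition above the campaign mean inhibition of all tested compounds plus 3 SD, cut at about 20% in these data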
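Material: Y1- and CNG-channel-expressing HEK293 cells / Probe or stimulus: NPY 25 nM then isoproterenol 1 µM plus Ro 20-1724 25 µM / Doses: 3.6 µM single dose, DMSO 0.4% / Schedule: compound incubation 1 h at room temperature, readout 45 min post-stimulation / Signal: membrane potential fluorescence / Benchmarks: isoproterenol-only wells as full block versus NPY-plus-isoproterenol wells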
NPY-Y2 PAM-ag: human NPY-Y2 potentiation or agonism, primary screen | AID 1359 | activation, % at 3.6 µM | 220,000 tested, 0.45% active | cells expressing NPY-Y2, potentiator/agonist read-out | P49146; in the data active = activation above about 27%;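 also: cells stimulated with NPY near EC25 plus isoproterenol at EC100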
Target sequence (P49146 whole entry, looked up): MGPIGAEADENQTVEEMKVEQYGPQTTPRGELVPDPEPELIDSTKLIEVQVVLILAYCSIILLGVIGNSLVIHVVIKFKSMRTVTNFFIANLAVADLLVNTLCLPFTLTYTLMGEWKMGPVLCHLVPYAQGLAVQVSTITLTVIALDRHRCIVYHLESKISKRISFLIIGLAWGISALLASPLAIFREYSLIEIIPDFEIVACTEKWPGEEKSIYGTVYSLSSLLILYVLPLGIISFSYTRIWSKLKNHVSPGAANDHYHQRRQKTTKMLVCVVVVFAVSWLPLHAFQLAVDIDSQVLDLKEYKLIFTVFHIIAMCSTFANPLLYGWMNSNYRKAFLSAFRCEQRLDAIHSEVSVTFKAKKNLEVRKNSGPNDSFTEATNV
NPY-Y2 antag: NPY-Y2 (human) receptor antagonism; AID 793; P49146; NPY-Y2 expressing cells, antagonist mode; inhibition, % at 2.7 µM; 140,000 tested, 0.99% active; in the data active = inhibition above about 17%
Large screens that a line does not name were inactive.

O=c1oc(-c2ccc(Cl)c(Cl)c2)nn1-c1ccc(C(F)(F)F)cn1	none (no result: NPY-Y1 antag, NPY-Y2 antag)
O=S(=O)(c1cccc2cccnc12)N(CCO)CCO	NPY-Y1 PAM-ag 36
Cc1c(Cl)c([N+](=O)[O-])nn1CC(=O)NC(C)C1CC2CCC1C2 (stereo unspecified)	NPY-Y1 antag 20, NPY-Y2 antag 21
COc1ccccc1N1CCN(C(=O)CSc2nnc3n2C(C)(C)Cc2ccccc2-3)CC1	NPY-Y1 PAM-ag 95.8, NPY-Y2 PAM-ag 74.9
NNC(=O)Cn1c(-c2nonc2N)nc2ccccc21	none (no result: NPY-Y2 antag)
C/C(=N/OC(=O)c1ccccc1)c1oc(C)nc1C	none (no result: NPY-Y1 antag, NPY-Y2 antag)
COC(=O)c1ccc(N2CCN(S(=O)(=O)c3ccc4ccccc4c3)CC2)c([N+](=O)[O-])c1	none
COc1ccccc1CC(=O)Nc1ccc(-c2noc(COc3ccc(Br)cc3)n2)cc1	none
CC(=O)Nc1ccc(OC(F)(F)C(F)F)c(NC(C)=O)c1	none
CCC[N+](CC#CCO)(CC#Cc1ccccc1)CCC	none (no result: NPY-Y1 antag, NPY-Y2 antag)
CCCOc1ccc2oc(=O)c3c(c2c1)CCCN3C(=O)CN1CCN(C(=O)c2ccco2)CC1	none
COc1cc(NC(=S)NCCCN2CCOCC2)c(OC)cc1Cl	none (no result: NPY-Y2 antag)
CCCCC1CCC(/C(N)=N/O)CC1 (stereo unspecified)	none
O=C(Cc1ccc(F)cc1)N/N=C/c1ccccn1	none
Cc1cccc2sc(N(CCCN(C)C)C(=O)c3sc4ccccc4c3Cl)nc12	none
O=C(COc1ccccc1)Nc1ccc(OC(F)(F)C(F)F)c(NC(=O)COc2ccccc2)c1	NPY-Y1 antag 24.7, NPY-Y2 antag 34.2
OC(c1ccccc1)(c1ccccc1)C1CCN(C(=S)NC2CCCC2)CC1	none (no result: NPY-Y2 antag)
CN(C)CCNC(=S)NC1CCCCC1	none (no result: NPY-Y2 antag)
Cc1cc(C(=O)NCc2cccs2)ccc1[N+](=O)[O-]	none
c1ccc(Cn2c(CNc3nc4ccccc4n3CCN3CCCCC3)nc3ccccc32)cc1	NPY-Y2 antag 26.8
Cc1ccccc1NC(=O)CSc1nc(N)c2c3c(sc2n1)CSC(C)(C)C3	NPY-Y1 antag 32, NPY-Y2 antag 47
O=C(NC1CCCCC1)C(c1ccc(F)cc1)N(Cc1ccco1)C(=O)Cn1nnc2ccccc21 (stereo unspecified)	NPY-Y1 antag 23, NPY-Y2 antag 36
COc1cccc(NC(=S)N2CCCC2c2ccc(OC)c(OC)c2)c1 (stereo unspecified)	none (no result: NPY-Y2 antag)
NS(=O)(=O)c1ccc(N=Nc2c(O)ccc3ccccc23)cc1	none (no result: NPY-Y2 antag)
COc1ccc(OCC(O)Cn2c(=N)n(CCN3CCCCC3)c3ccccc32)cc1 (stereo unspecified)	NPY-Y1 antag 34, NPY-Y2 antag 19
COc1ccc2c(c1OC)C(=O)N1c3ccccc3C(=O)N(c3ccc(F)cc3)C21 (stereo unspecified)	NPY-Y1 antag 52.0
COc1ccc(C(=O)NC2CCCCCC2)cc1S(=O)(=O)N1CCCC1	none (no result: NPY-Y2 antag)
CC(C)C(NC(=O)c1ccc(C(C)(C)C)cc1)C(=O)Nc1cccc(S(N)(=O)=O)c1 (stereo unspecified)	NPY-Y1 PAM-ag 42.6, NPY-Y2 PAM-ag 36.8 (no result: NPY-Y2 antag)
COc1ccc(-n2c(SCc3ccc([N+](=O)[O-])cc3)nnc2-c2ccccc2)cc1	NPY-Y1 antag 99, NPY-Y2 antag 112
Cc1ccc(C(=O)NC(C(=O)Nc2cccc(S(N)(=O)=O)c2)C(C)C)cc1 (stereo unspecified)	none (no result: NPY-Y1 antag, NPY-Y2 antag)
CC(=O)c1ccc(NS(=O)(=O)c2ccc(N/C=C/C(=O)c3ccc(F)cc3)cc2)cc1	none (no result: NPY-Y1 antag, NPY-Y2 antag)
N#Cc1nc(Cc2ccccc2)oc1N1CCN(c2cccc(Cl)c2)CC1	none
COc1cc(C2C(C(=O)OC(C)C)=C(C)Nc3ncnn32)cc(OC)c1OC (stereo unspecified)	none
CC(=O)Oc1ccc(C(c2ccc(OC(C)=O)cc2)c2ccccn2)cc1	NPY-Y1 antag 102, NPY-Y2 antag 108
CC(C)(C)c1ccc(OCCON2C(=O)CCC2=O)c(Cl)c1	none
FC(F)(F)c1ccccc1CN1CCN(C2CCCCCC2)CC1	NPY-Y1 antag 23, NPY-Y2 antag 22
Cc1ccc(-n2nc(C)c3cc(C(=O)O)sc32)cc1	none
Cc1cccc(OCC(=O)O/N=C(\N)Cc2ccc(Cl)cc2)c1	NPY-Y2 antag 23
COC(=O)COc1cccc(NS(=O)(=O)c2cccc([N+](=O)[O-])c2)c1	none (no result: NPY-Y2 antag)
CCOC(=O)c1c(NC(=O)CSc2ncccn2)sc2c1CCN(Cc1ccccc1)C2	NPY-Y1 antag 32.9, NPY-Y2 antag 17.4
CCOC(=O)Cn1c(S(=O)(=O)Cc2ccc(F)cc2)nc(-c2ccccc2)c1-c1ccccc1	NPY-Y1 antag 38, NPY-Y2 antag 26
CCN(CC)c1ccc(CNc2nc3ccccc3n2CCN2CCCCC2)cc1	NPY-Y1 PAM-ag 45.1, NPY-Y2 PAM-ag 43.5 (no result: NPY-Y2 antag)
O=C(Oc1ccc(Br)cc1C(=S)N1CCCC1)c1ccccc1Cl	none
Cc1ccc(C(=O)Nc2cc([N+](=O)[O-])ccc2C)cc1	none (no result: NPY-Y2 antag)
C[C@H](NC(=O)Nc1cccc(C(F)(F)F)c1)C(=O)O	none
C#CCn1c(S(=O)(=O)Cc2ccc(F)cc2)nc(-c2ccccc2)c1-c1ccccc1	NPY-Y1 antag 21
CCOC(=O)c1c(NC(=O)CN2CCCCC2)sc2c1CCN(C(=O)OCC)C2	NPY-Y1 antag 56.1, NPY-Y2 antag 36.4
COc1ccc(CCNCC(O)COc2cccc(Br)c2)cc1 (stereo unspecified)	NPY-Y1 PAM-ag 75, NPY-Y2 PAM-ag 63 (no result: NPY-Y2 antag)
O=C(NC1CCCCCC1)c1cc(S(=O)(=O)N2CCCCC2)ccc1N1CCOCC1	NPY-Y1 antag 21.0 (no result: NPY-Y2 antag)
O=C(Cc1n[nH]c(=O)c2ccccc12)OCC(=O)c1ccc2c(c1)OCCO2	none
Cc1cc(Oc2ccc(C)c(Cl)c2)nc(SCC(=O)c2ccccc2)n1	NPY-Y1 antag 33.9, NPY-Y2 antag 35.1
Brc1ccccc1-c1nnc2sc(Cc3ccccc3)nn12	none
O=C(COc1ccc(Cl)cc1)NCCSCc1cccc(Cl)c1	NPY-Y2 antag 17.1
CCOc1ccc(-c2nnc(SCc3nnc(-c4ccccc4)o3)n2-c2ccccc2F)cc1	NPY-Y1 antag 26, NPY-Y2 antag 19
Oc1ccc(N=Nc2c(O)ccc3ccccc23)cc1	NPY-Y1 PAM-ag 86.7, NPY-Y2 PAM-ag 82.0
COC(=O)COc1ccc(NS(=O)(=O)c2cccc([N+](=O)[O-])c2)cc1	NPY-Y1 PAM-ag 35.4, NPY-Y2 PAM-ag 48.2 (no result: NPY-Y2 antag)
CN1CCN(c2ccccc2NC(=O)Cc2ccc(Cl)cc2)CC1	NPY-Y1 antag 22.7, NPY-Y2 antag 24.0
COc1cc(/C=C(\C#N)c2nc3ccccc3s2)cc([N+](=O)[O-])c1O	none (no result: NPY-Y2 antag)
Cc1ccc(C(C(=O)NC(C)(C)C)N(Cc2ccco2)C(=O)Cn2nnc(-c3cccs3)n2)cc1 (stereo unspecified)	NPY-Y1 antag 20, NPY-Y2 antag 34
COc1ccc(C(=O)O/N=C/c2ccc(S(=O)c3ccc(Cl)cc3)nc2)cc1 (stereo unspecified)	none
Cc1cccc(NS(=O)(=O)c2ccc(NC(=O)CN(c3cc([N+](=O)[O-])ccc3C)S(C)(=O)=O)cc2)c1	NPY-Y1 PAM-ag 50, NPY-Y2 PAM-ag 42
NC(Cc1ccc(OC(F)F)cc1)C(=O)O (stereo unspecified)	none (no result: NPY-Y1 antag, NPY-Y2 antag)
